Reference: ChEMBL document CHEMBL1136740, “New active series of growth hormone secretagogues” (J Med Chem, 2003)
Non-standard residues stand in square brackets, D forms with d. Residues, ends and D or L forms follow the SMILES beside them. dTrp(2-Me) = Cc1[nH]c2ccccc2c1C[C@@H](N)C(=O)O; Aib = CC(C)(N)C(=O)O

Experiments:
[1] = target: T1, Growth hormone secretagogue receptor type 1 (Homo sapiens, UniProt Q92847); assay: Binding affinity towards human pituitary Growth hormone secretagogue receptor using [125I][Tyr4]-ghrelin as radioligand
Rattus norvegicus = assay: Ratio of GH release stimulated by 300 ug/kg of compound to that of GH release stimulated by 300 ug/kg of hexarelin in infant rat (sc injection); assay type: functional
Summary of the method: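 Male 10-day-old Sprague-Dawley pups, about 25 g, eight per group. Dosed sc at 300 µg/kg, with solvent as DMSO at final 1:300 dilution. Killed by decapitation 15 min later; trunk-blood plasma GH measured by RIA against the NIDDK rat standard, in ng/mL. Response compared with hexarelin at the same dose.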

[2] = target: T1, Growth hormone secretagogue receptor type 1; assay: Binding affinity towards cloned human Growth hormone secretagogue receptor type I in LLC PK-1 cells using [125I][His9]-ghrelin as radioligand; assay type: cell-based
Canis familiaris = assay: Concentration in dogs after oral administration at dose of 1 mg/kg after 180 min.; assay type: ADME, organism-based, Canis lupus familiaris; design: dose 1 mg/kg, route oral; conditions: dog, in vivo, 3 h
Summary of the method: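 Beagle dogs (4–6, 2–3 years, 11–15 kg, both sexes) dosed 1 mg/kg through an oral-gastric cannula in randomized sequence. Blood drawn from the cephalic vein at −20 min, then at 15–180 min into EDTA tubes. Plasma GH measured by canine GH RIA (sensitivity 0.4 ng/mL). Peak GH and AUC0–180 min by trapezoid method reported as mean ± SEM; sexes pooled.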

[3] = Stimulating GH secretion in dogs after oral administration at dose of 1 mg/kg

T1 sequence (Q92847 whole entry): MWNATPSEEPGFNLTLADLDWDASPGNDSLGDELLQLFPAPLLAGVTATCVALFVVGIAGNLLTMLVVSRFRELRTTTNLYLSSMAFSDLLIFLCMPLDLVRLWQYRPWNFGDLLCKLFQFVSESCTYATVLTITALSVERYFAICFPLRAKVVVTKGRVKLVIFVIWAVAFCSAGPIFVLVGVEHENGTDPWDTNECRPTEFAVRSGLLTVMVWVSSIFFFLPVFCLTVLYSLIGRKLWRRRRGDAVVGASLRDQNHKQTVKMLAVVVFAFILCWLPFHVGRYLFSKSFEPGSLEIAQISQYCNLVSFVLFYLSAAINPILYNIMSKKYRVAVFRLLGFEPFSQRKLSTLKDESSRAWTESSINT

Row | Compound | IC50 [1] [nM] | Ratio (Rattus norvegicus) | IC50 [2] [nM] | GH AUC 0-180 (Canis familiaris) [µg·min/L] | GH peak [3] [µg/L]
1 | CC(=O)N[C@@H](Cc1c[nH]c2ccccc12)NC(=O)[C@@H](Cc1c[nH]c2ccccc12)NC(=O)C(C)(C)N(C)C | 20.1 | 0.15 | 440 | – | –
2 | CC(=O)N[C@@H](Cc1c[nH]c2ccccc12)N(C)C(=O)[C@@H](Cc1c[nH]c2ccccc12)NC(=O)C(C)(C)N | – | 0.65 | – | – | –
3 | CC(C)(N)C(=O)N[C@@H](Cc1c[nH]c2ccccc12)C(=O)N[C@@H](Cc1c[nH]c2ccccc12)NC=O | – | 0.08 | – | – | –
4 | Cc1[nH]c2ccccc2c1C[C@H](NC=O)NC(=O)[C@@H](Cc1c(C)[nH]c2ccccc12)NC(=O)C(C)(C)N | – | 0.08 | – | – | –
5 | CNC(C)(C)C(=O)N[C@H](Cc1c[nH]c2ccccc12)C(=O)N(C)[C@H](Cc1c[nH]c2ccccc12)NC(C)=O | 25.6 | – | 29.5 | 262.43 | –
6 | CN(C)C(C)(C)C(=O)N[C@H](Cc1c[nH]c2ccccc12)C(=O)N[C@H](Cc1c[nH]c2ccccc12)NC=O | – | 0.69 | – | – | –
7 | CC(=O)N[C@@H](Cc1c[nH]c2ccccc12)NC(=O)[C@@H](Cc1c[nH]c2ccccc12)NC(=O)CC(C)C | – | 0.11 | – | – | –
8 | Cc1[nH]c2ccccc2c1C[C@@H](NC(=O)[C@@H](N)Cc1c[nH]cn1)C(=O)N[C@@H](C)C(=O)N[C@@H](Cc1c[nH]c2ccccc12)C(=O)N[C@H](Cc1ccccc1)C(=O)N[C@@H](CCCCN)C(N)=O [EXAMORELIN] (H-H[dTrp(2-Me)]AW[dF]K-NH2) | – | 1 | – | – | –
9 | Cc1[nH]c2ccccc2c1C[C@@H](NC=O)NC(=O)[C@@H](Cc1c(C)[nH]c2ccccc12)NC(=O)C(C)(C)N | – | 0.12 | – | – | –
10 | CNC(C)(C)C(=O)N[C@H](Cc1c[nH]c2ccccc12)C(=O)N[C@H](Cc1c[nH]c2ccccc12)NC(=O)CCC1CCCCC1 | – | 0.16 | – | – | –
11 | CC(C)(N)C(=O)N[C@H](Cc1c[nH]c2ccccc12)C(=O)N[C@H](Cc1c[nH]c2ccccc12)NC=O [MACIMORELIN] | 22.9 | 1.31 | 123 | 675.35 | 5.5
12 | CC(C)(N)C(=O)N[C@H](Cc1c[nH]c2ccccc12)C(=O)N[C@H](Cc1c[nH]c2ccccc12)NC(=O)CCC1CCCCC1 | – | 0.15 | – | – | –
13 | CNC(C)(C)C(=O)N[C@H](Cc1c[nH]c2ccccc12)C(=O)N[C@H](Cc1c[nH]c2ccccc12)N(C)C(C)=O | – | 1.21 | – | – | –
14 | CC(C)(N)C(=O)N[C@H](Cc1c[nH]c2ccccc12)C(=O)N[C@@H](Cc1c[nH]c2ccccc12)NC=O | – | 0.28 | – | – | –
15 | CC(=O)N[C@@H](Cc1c[nH]c2ccccc12)NC(=O)[C@@H](Cc1c[nH]c2ccccc12)NC(=O)C1(N)CCNCC1 | – | 0.46 | – | – | –
16 | CC(C)(N)C(=O)N[C@H](Cc1c[nH]c2ccccc12)C(=O)N[C@H](Cc1c[nH]c2ccccc12)NC(=O)C1CCCCN1 (some centres undefined) | 21.5 | – | 116 | 87.06 | –
17 | CNC(C)(C)C(=O)N[C@H](Cc1c[nH]c2ccccc12)C(=O)N[C@H](Cc1c[nH]c2ccccc12)NC=O | 39 | 0.64 | 22.7 | – | –
18 | CNC(C)(C)C(=O)N[C@H](Cc1c[nH]c2ccccc12)C(=O)N[C@@H](Cc1c[nH]c2ccccc12)N(C)C(C)=O | – | 0.2 | – | – | –
19 | CCNC(=O)N[C@@H](Cc1c[nH]c2ccccc12)NC(=O)[C@@H](Cc1c[nH]c2ccccc12)NC(=O)C(C)(C)N | 16.9 | – | 162 | 79.54 | –
20 | CC(=O)N[C@@H](Cc1c[nH]c2ccccc12)NC(=O)[C@@H](Cc1c[nH]c2ccccc12)NC(=O)C(C)(C)N | 3850 | 0.77 | 228 | – | –
21 | CCOC(=O)N[C@@H](Cc1c[nH]c2ccccc12)NC(=O)[C@@H](Cc1c[nH]c2ccccc12)NC(=O)C(C)(C)N | 16.2 | 0.2 | 122 | – | –
22 | CNC(C)(C)C(=O)N[C@H](Cc1c[nH]c2ccccc12)C(=O)N[C@H](Cc1c[nH]c2ccccc12)NC(=O)Cc1ccccc1 | – | 0.16 | – | – | –
23 | O=CN[C@@H](Cc1c[nH]c2ccccc12)NC(=O)[C@@H](Cc1c[nH]c2ccccc12)NS(=O)(=O)c1ccccc1 | – | 0.14 | – | – | –
24 | NC1(C(=O)N[C@H](Cc2c[nH]c3ccccc23)C(=O)N[C@H](Cc2c[nH]c3ccccc23)NC=O)CCNCC1 | 1790 | 0.95 | 337 | – | –

Row | Compound | IC50 [1] [nM] | Ratio (Rattus norvegicus) | IC50 [2] [nM] | GH AUC 0-180 (Canis familiaris) [µg·min/L] | GH peak [3] [µg/L]
25 | CC(C)(N)C(=O)N[C@@H](Cc1c[nH]c2ccccc12)C(=O)N[C@H](Cc1c[nH]c2ccccc12)NC=O | – | 0.07 | – | – | –
26 | CC(=O)N[C@@H](Cc1c[nH]c2ccccc12)NC(=O)[C@@H](Cc1c[nH]c2ccccc12)NC(C)=O | – | 0.13 | – | – | –
27 | CCC(=O)N[C@@H](Cc1c[nH]c2ccccc12)NC(=O)[C@@H](Cc1c[nH]c2ccccc12)NC(=O)C(C)(C)NC | > 10000 | 0.93 | 167 | – | –
28 | CNC(C)(C)C(=O)N[C@H](Cc1c[nH]c2ccccc12)C(=O)N[C@H](Cc1c[nH]c2ccccc12)NC(=O)Cc1c[nH]c2ccccc12 | – | 0.17 | – | – | –
29 | CS(=O)(=O)N[C@H](Cc1c[nH]c2ccccc12)C(=O)N[C@H](Cc1c[nH]c2ccccc12)NC=O | – | 0.09 | – | – | –
30 | CC(C)(N)C(=O)N[C@H](Cc1c[nH]c2ccccc12)C(=O)N[C@H](Cc1c[nH]c2ccccc12)NC(=O)Cc1ccccc1 | – | 0.11 | – | – | –
31 | O=CN[C@@H](Cc1c[nH]c2ccccc12)NC(=O)[C@@H](Cc1c[nH]c2ccccc12)NC(=O)C1CCNCC1 | 391 | 0.82 | 1160 | – | –
32 | CNC(C)(C)C(=O)N[C@H](Cc1c[nH]c2ccccc12)C(=O)N[C@](C)(Cc1c[nH]c2ccccc12)NC(C)=O | – | 1 | – | – | –
33 | CC(=O)N[C@@H](Cc1c[nH]c2ccccc12)NC(=O)[C@@H](Cc1c[nH]c2ccccc12)NC(=O)C1CCNCC1 | > 10000 | 0.53 | 807 | – | –
34 | CC(C)CC(=O)N[C@H](Cc1c[nH]c2ccccc12)C(=O)N[C@H](Cc1c[nH]c2ccccc12)NC=O | – | 0.09 | – | – | –
35 | CC(C)(N)C(=O)N[C@H](COCc1ccccc1)C(=O)N1CCC2(CC1)CN(S(C)(=O)=O)c1ccccc12 [IBUTAMOREN] | – | – | – | 544.55 | –
36 | CN[C@H](Cc1c[nH]c2ccccc12)C(=O)N[C@H](Cc1c[nH]c2ccccc12)NC=O | – | 0.09 | – | – | –
37 | Cc1[nH]c2ccccc2c1C[C@@H](NC(=O)[C@@H](N)Cc1cnc[nH]1)C(=O)N[C@@H](C)C(=O)N[C@@H](Cc1c[nH]c2ccccc12)C(=O)N[C@H](Cc1ccccc1)C(=O)N[C@@H](CCCCN)C(N)=O [EXAMORELIN] (H-H[dTrp(2-Me)]AW[dF]K-NH2) | 18 | – | – | – | –
38 | CC(C)CC(=O)N[C@@H](Cc1c[nH]c2ccccc12)NC(=O)[C@@H](Cc1c[nH]c2ccccc12)NC(=O)C(C)(C)N | 59.8 | 0.24 | 535 | – | –
39 | CNC(C)(C)C(=O)N[C@H](Cc1c[nH]c2ccccc12)C(=O)N[C@H](Cc1c[nH]c2ccccc12)NC(C)=O | 74 | 1.38 | 58 | 85.85 | 1.1
40 | CNC(C)(C)C(=O)N[C@H](Cc1c[nH]c2ccccc12)C(=O)N[C@H](Cc1c[nH]c2ccccc12)NC(=O)CC(C)C | 213 | 0.1 | 397 | – | –
41 | Cc1[nH]c2ccccc2c1C[C@@H](NC(=O)[C@H](Cc1c[nH]cn1)NC(=O)[C@H](C)NC(=O)[C@@H](N)Cc1ccc(O)cc1)C(=O)N[C@@H](C)C(=O)N[C@@H](Cc1c[nH]c2ccccc12)C(=O)N[C@H](Cc1ccccc1)C(=O)N[C@@H](CCCCN)C(N)=O (H-YAH[dTrp(2-Me)]AW[dF]K-NH2) | 12 | – | 286 | – | –
42 | Cc1[nH]c2ccccc2c1C[C@@H](NC(=O)[C@@H](Cc1c(C)[nH]c2ccccc12)NC(=O)C(C)(C)N)C(N)=O (H-[Aib]-[dTrp(2-Me)]-[dTrp(2-Me)]-NH2) | – | 0.89 | – | – | –
43 | CCC(=O)N[C@@H](Cc1c[nH]c2ccccc12)NC(=O)[C@@H](Cc1c[nH]c2ccccc12)NC(=O)C(C)(C)N | 185 | 0.69 | 460 | – | –
44 | CC(C)(N)C(=O)N[C@H](Cc1c[nH]c2ccccc12)C(=O)N[C@](C)(Cc1c[nH]c2ccccc12)NC=O | – | 0.91 | – | – | –
45 | CNC(C)(C)C(=O)N[C@H](Cc1c[nH]c2ccccc12)C(=O)N[C@H](Cc1c[nH]c2ccccc12)NC(=O)C1CCCCN1 (some centres undefined) | – | 0.85 | – | – | –
46 | CC(C)(N)C(=O)N[C@](C)(Cc1c[nH]c2ccccc12)C(=O)N[C@H](Cc1c[nH]c2ccccc12)NC=O | – | 0.12 | – | – | –
47 | CC(C)(N)C(=O)N[C@H](Cc1c[nH]c2ccccc12)C(=O)N[C@H](Cc1c[nH]c2ccccc12)NC(=O)Cc1c[nH]c2ccccc12 | – | 0.16 | – | – | –
